Source: ChEMBL document CHEMBL1765023, “Acetyl analogs of combretastatin A-4: synthesis and biological studies” (Bioorg Med Chem, 2011)

Experiments:
[1] = system: UO-31; assay: Growth inhibition of human UO31 cells after 48 hrs by sulforhodamine B assay; type: functional; settings: UO-31, 48 h
Outline: (§1)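 Tested in the NCI 60 human cancer cell line panel. Cells were exposed continuously for 48 h and proliferation was read by sulforhodamine B staining. GI50 (concentration for 50% growth inhibition), TGI (total growth inhibition) and LC50 were taken from dose–response curves.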

[2] = system: HCT-15; assay: Growth inhibition of human HCT15 cells after 48 hrs by sulforhodamine B assay; type: functional; settings: HCT-15, 48 h
Outline: (§2)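 NCI 60 human cancer cell line screen run at the National Cancer Institute. Cells had 48 h continuous exposure, and proliferation was read by sulforhodamine B staining. GI50 (50% growth inhibition) was taken from dose–response curves.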

[3] = system: Mus musculus; assay: Toxicity in DBA2 mouse assessed as change in color, weight and size in spleen at 75 mg/kg, ip QD administered on alternate days for 17 days measured on day 23 relative to control; type: organism-based; parameters: dose 75 mg/kg, route intraperitoneal; settings: in vivo, 408 h
Outline: (§3)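 Healthy female DBA2 mice, 5–7 weeks old, five per group, received 75 mg/kg ip on days 1, 5, 9, 13 and 17. Vehicle was PET (PEG400/ethanol/Tween 80, 6:3:1), 5% glucose and DMSO, with final ethanol 15% and DMSO 10%. Controls received 100 µL vehicle. Body weight was measured every other day. At sacrifice on day 23, blood counts (hematocrit, WBC, granulocytes, platelets) and liver, kidney and spleen appearance and weight were assessed.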

[4] = system: NCI-H522; assay: Growth inhibition of human NCI-H522 cells after 48 hrs by sulforhodamine B assay; type: functional; settings: NCI-H522, 48 h; outline: as §2
[5] = system: SNB-75; assay: Growth inhibition of human SNB75 cells after 48 hrs by sulforhodamine B assay; type: functional; settings: SNB-75, 48 h; outline: as §1
[6] = system: Mus musculus; assay: Toxicity in DBA2 mouse assessed as change in white blood count at 75 mg/kg, ip QD administered on alternate days for 17 days measured on day 23 relative to control; type: organism-based; parameters: dose 75 mg/kg, route intraperitoneal; settings: in vivo, 408 h; outline: as §3
[7] = system: Mus musculus; assay: Toxicity in DBA2 mouse assessed as change in hematocrit at 75 mg/kg, ip QD administered on alternate days for 17 days measured on day 23 relative to control; type: organism-based; parameters: dose 75 mg/kg, route intraperitoneal; settings: in vivo, 408 h; outline: as §3
[8] = Growth inhibition of human […] cells after 48 hrs by sulforhodamine B assay; type: functional; outline: as §2
[9] = system: SW-620; assay: Growth inhibition of human SW620 cells after 48 hrs by sulforhodamine B assay; type: functional; settings: SW-620, 48 h; outline: as §1
[10] = system: SNB-19; assay: Growth inhibition of human SNB19 cells after 48 hrs by sulforhodamine B assay; type: functional; settings: SNB-19, 48 h; outline: as §1
[11] = system: HT-29; assay: Growth inhibition of human HT-29 cells after 48 hrs by sulforhodamine B assay; type: functional; settings: HT-29, 48 h; outline: as §2
[12] = Induction of microtubule depolymerization in […] cells for 18 hrs by indirect immunofluorescence microscopic analysis; type: cell-based
Outline: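 Uses A-10 cells, a non-transformed line that arrests in interphase under microtubule-targeting agents. Cells were treated for 18 h and interphase microtubules were visualized by indirect immunofluorescence microscopy, with vehicle-treated controls. Depolymerization was screened at concentrations below 30 µM. For EC50, a range of concentrations was tested, and EC50 is the concentration causing 50% loss of cellular microtubules by microscopy.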

[13] = system: K562; assay: Growth inhibition of human K562 cells after 48 hrs by sulforhodamine B assay; type: functional; settings: K562, 48 h; outline: as §2
[14] = system: COLO 205; assay: Growth inhibition of human COLO205 cells after 48 hrs by sulforhodamine B assay; type: functional; settings: COLO 205, 48 h; outline: as §2
[15] = system: EKVX; assay: Growth inhibition of human EKVX cells after 48 hrs by sulforhodamine B assay; type: functional; outline: as §2
[16] = system: T47D; assay: Growth inhibition of human T47D cells after 48 hrs by sulforhodamine B assay; type: functional; outline: as §1
[17] = system: OVCAR-8; assay: Growth inhibition of human OVCAR8 cells after 48 hrs by sulforhodamine B assay; type: functional; settings: OVCAR-8, 48 h; outline: as §2
[18] = system: Malme-3M; assay: Growth inhibition of human MALME-3M cells after 48 hrs by sulforhodamine B assay; type: functional; settings: read-out: pTGI; outline: as §2
[19] = system: SF-295; assay: Growth inhibition of human SF295 cells after 48 hrs by sulforhodamine B assay; type: functional; settings: SF-295, 48 h; outline: as §2
[20] = system: KM12; assay: Growth inhibition of human KM12 cells after 48 hrs by sulforhodamine B assay; type: functional; settings: KM12, 48 h; outline: as §2
[21] = system: HOP-62; assay: Growth inhibition of human HOP62 cells after 48 hrs by sulforhodamine B assay; type: functional; settings: HOP-62, 48 h; outline: as §2
[22] = system: HCT-116; assay: Growth inhibition of human HCT116 cells after 48 hrs by sulforhodamine B assay; type: functional; settings: HCT-116, 48 h; outline: as §2
[23] = system: Mus musculus; assay: Toxicity in DBA2 mouse assessed as change in color, weight and size in kidney at 75 mg/kg, ip QD administered on alternate days for 17 days measured on day 23 relative to control; type: organism-based; parameters: dose 75 mg/kg, route intraperitoneal; settings: in vivo, 408 h; outline: as §3
[24] = system: IGROV-1; assay: Growth inhibition of human IGROV1 cells after 48 hrs by sulforhodamine B assay; type: functional; settings: IGROV-1, 48 h; outline: as §2
[25] = system: U-251; assay: Growth inhibition of human U251 cells after 48 hrs by sulforhodamine B assay; type: functional; settings: U-251, 48 h; outline: as §1
[26] = system: CAKI-1; assay: Growth inhibition of human Caki1 cells after 48 hrs by sulforhodamine B assay; type: functional; settings: CAKI-1, 48 h; outline: as §2
[27] = system: SR; assay: Growth inhibition of human SR cells after 48 hrs by sulforhodamine B assay; type: functional; outline: as §1
[28] = system: NCI-H23; assay: Growth inhibition of human NCI-H23 cells after 48 hrs by sulforhodamine B assay; type: functional; settings: NCI-H23, 48 h; outline: as §2
[29] = system: PC-3; assay: Growth inhibition of human PC3 cells after 48 hrs by sulforhodamine B assay; type: functional; settings: PC-3, 48 h; outline: as §2
[30] = system: SN12C; assay: Growth inhibition of human SN12C cells after 48 hrs by sulforhodamine B assay; type: functional; outline: as §1
[31] = system: TK-10; assay: Growth inhibition of human TK10 cells after 48 hrs by sulforhodamine B assay; type: functional; settings: TK-10, 48 h; outline: as §1
[32] = Growth inhibition of human Hs 578T cells after 48 hrs by sulforhodamine B assay; type: functional; outline: as §2
[33] = system: OVCAR-4; assay: Growth inhibition of human OVCAR4 cells after 48 hrs by sulforhodamine B assay; type: functional; settings: OVCAR-4, 48 h; outline: as §2

Work on `COc1ccc(/C=C(/C(C)=O)c2cc(OC)c(OC)c(OC)c2)cc1O` yielded a GI50 [1] of 0.575 µM, a TGI ([1]; read-out: pTGI) of over 100 µM and a GI50 [2] of 0.398 µM. For the same compound, the TGI ([2]; read-out: pTGI) was over 100 µM, the Activity [3] was “Non-toxic” and the GI50 [4] was 0.135 µM. The TGI ([4]; read-out: pTGI (converted)) was 0.537 µM, the GI50 [5] was 0.257 µM and the TGI ([5]; read-out: pTGI) was over 100 µM. The Activity [6] was “Non-toxic”, the Activity [7] was “Non-toxic” and the GI50 [8] was 0.661 µM. For the same compound, the TGI ([8]; read-out: pTGI) was over 100 µM, the GI50 [9] was 0.0912 µM and the TGI ([9]; read-out: pTGI (converted)) was 53.7 µM. It also gave a GI50 [10] of 0.676 µM, a TGI ([10]; read-out: pTGI) of over 100 µM and a GI50 [11] of 3.63 µM. The TGI ([11]; read-out: pTGI (converted)) was 15.5 µM, the EC50 [12] was 1.8 µM and the GI50 [13] was 0.0407 µM. It also gave a TGI ([13]; read-out: pTGI) of over 100 µM, a GI50 [14] of 10.7 µM and a TGI ([14]; read-out: pTGI (converted)) of 37.2 µM. It also gave a GI50 [15] of 5.25 µM, a TGI ([15]; read-out: pTGI) of over 100 µM and a GI50 [16] of 100 µM. The TGI ([16]; read-out: pTGI) was over 100 µM, the GI50 [17] was 0.372 µM and the TGI ([17]; read-out: pTGI) was over 100 µM. For the same compound, the TGI [18] was over 100 µM, the GI50 [19] was 0.263 µM and the TGI ([19]; read-out: pTGI (converted)) was 1.05 µM. It also gave a GI50 [20] of 0.112 µM, a TGI ([20]; read-out: pTGI (converted)) of 1.95 µM and a GI50 [21] of 0.589 µM. For the same compound, the TGI ([21]; read-out: pTGI) was over 100 µM, the GI50 [22] was 0.331 µM and the TGI ([22]; read-out: pTGI) was over 100 µM. For the same compound, the Activity [23] was “Non-toxic”, the GI50 [24] was 0.316 µM and the TGI ([24]; read-out: pTGI) was over 100 µM. For the same compound, the GI50 [25] was 0.324 µM, the TGI ([25]; read-out: pTGI) was over 100 µM and the GI50 [26] was 0.186 µM. The TGI ([26]; read-out: pTGI (converted)) was 19.5 µM, the GI50 [27] was 0.0263 µM and the TGI ([27]; read-out: pTGI) was over 100 µM. For the same compound, the GI50 [28] was 0.355 µM, the TGI ([28]; read-out: pTGI) was over 100 µM and the GI50 [29] was 0.191 µM. The TGI ([29]; read-out: pTGI) was over 100 µM, the GI50 [30] was 0.776 µM and the TGI ([30]; read-out: pTGI) was over 100 µM. For the same compound, the GI50 [31] was 18.2 µM, the TGI ([31]; read-out: pTGI) was over 100 µM and the GI50 [32] was 0.0891 µM. For the same compound, the TGI ([32]; read-out: pTGI (converted)) was 74.1 µM, the GI50 [33] was 0.933 µM and the TGI ([33]; read-out: pTGI) was over 100 µM.
